Test results taken from article PMC4431436 (Oncology Reports, 2015).
Entries after “also recorded” stand apart in the source; their conditions may differ. Where two headings read alike, the source gives them in different places.

What was measured:
[1] = test system: B16F10-luc melanoma cells; test: bioluminescent imaging of de novo lung metastasis, B16F10-luc melanoma model; format: in vivo, (nu/nu) female mice
Procedure, shortened: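 8-week-old nu/nu females got 2.5×10⁵ G418-selected luciferase-expressing B16F10 cells i.v. From day 1, saline or test compound 300 mg/kg p.o. b.i.d. for two weeks; n=10/group. Imaged on days 0, 3, 8, 11 and 15 under 2.5% isoflurane after D-luciferin 90 mg/kg i.p. Total flux (photons/s) taken in head, lung and abdomen ROIs, dorsal and ventral. Then ex vivo lung imaging and surface colony counts. Mean ± SEM.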

human integrin αvβ3 = human integrin αvβ3 (Homo sapiens, UniProt P05106+P06756); test: cell adhesion assay, HeK293-αvβ3 cells to vitronectin; format: cell-based
Sequence of human integrin αvβ3 (P06756 891-1048): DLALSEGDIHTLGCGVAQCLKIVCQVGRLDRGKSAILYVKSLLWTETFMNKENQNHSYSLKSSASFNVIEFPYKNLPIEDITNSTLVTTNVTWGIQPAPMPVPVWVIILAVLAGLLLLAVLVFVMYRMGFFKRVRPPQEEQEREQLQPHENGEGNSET
Sequence of human integrin αvβ3 (P05106 27-788): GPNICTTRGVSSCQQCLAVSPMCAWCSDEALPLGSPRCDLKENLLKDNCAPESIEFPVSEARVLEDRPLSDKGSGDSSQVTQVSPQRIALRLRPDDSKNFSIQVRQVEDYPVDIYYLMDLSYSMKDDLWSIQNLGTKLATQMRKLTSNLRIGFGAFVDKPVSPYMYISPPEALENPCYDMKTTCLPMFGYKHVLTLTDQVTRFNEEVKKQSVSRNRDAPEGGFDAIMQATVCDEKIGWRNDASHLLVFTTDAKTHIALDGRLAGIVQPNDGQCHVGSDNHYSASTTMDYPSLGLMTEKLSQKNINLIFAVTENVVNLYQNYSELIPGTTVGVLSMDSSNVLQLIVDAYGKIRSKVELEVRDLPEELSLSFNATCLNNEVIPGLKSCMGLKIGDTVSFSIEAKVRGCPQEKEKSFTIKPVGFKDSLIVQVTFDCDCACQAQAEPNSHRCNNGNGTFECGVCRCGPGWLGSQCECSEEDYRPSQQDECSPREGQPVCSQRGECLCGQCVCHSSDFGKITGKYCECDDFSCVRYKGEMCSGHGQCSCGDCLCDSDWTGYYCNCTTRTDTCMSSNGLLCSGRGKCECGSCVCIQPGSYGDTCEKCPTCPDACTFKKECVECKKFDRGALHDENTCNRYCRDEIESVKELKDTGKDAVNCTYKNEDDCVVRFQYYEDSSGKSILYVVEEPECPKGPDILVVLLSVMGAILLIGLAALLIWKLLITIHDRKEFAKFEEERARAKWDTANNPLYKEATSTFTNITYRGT
Sequence of human integrin αvβ3 (P06756 31-889): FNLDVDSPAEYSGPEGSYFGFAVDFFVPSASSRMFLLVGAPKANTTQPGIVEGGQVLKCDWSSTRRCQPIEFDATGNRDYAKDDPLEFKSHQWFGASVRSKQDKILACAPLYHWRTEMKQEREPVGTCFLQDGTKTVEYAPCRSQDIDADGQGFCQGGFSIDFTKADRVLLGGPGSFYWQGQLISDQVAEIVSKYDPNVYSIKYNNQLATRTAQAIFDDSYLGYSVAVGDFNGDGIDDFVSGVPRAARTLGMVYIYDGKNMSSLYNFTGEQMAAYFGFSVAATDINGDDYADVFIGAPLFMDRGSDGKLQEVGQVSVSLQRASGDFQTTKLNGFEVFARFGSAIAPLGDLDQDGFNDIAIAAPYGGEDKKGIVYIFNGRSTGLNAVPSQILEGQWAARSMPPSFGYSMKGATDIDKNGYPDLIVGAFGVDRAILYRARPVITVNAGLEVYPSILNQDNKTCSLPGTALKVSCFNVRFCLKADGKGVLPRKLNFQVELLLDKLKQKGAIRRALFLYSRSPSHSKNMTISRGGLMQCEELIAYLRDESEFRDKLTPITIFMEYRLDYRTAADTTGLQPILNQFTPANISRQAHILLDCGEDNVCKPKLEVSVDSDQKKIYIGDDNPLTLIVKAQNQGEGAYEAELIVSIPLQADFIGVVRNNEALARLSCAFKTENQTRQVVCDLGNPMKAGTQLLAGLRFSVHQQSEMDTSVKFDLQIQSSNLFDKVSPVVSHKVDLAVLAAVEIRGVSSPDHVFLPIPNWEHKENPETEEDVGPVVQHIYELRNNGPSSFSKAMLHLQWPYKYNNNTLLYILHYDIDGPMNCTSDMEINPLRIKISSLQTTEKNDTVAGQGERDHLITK
Procedure, shortened: (§1)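 Stably transfected HEK293 cells overexpressing a human integrin, 25×10³ cells/well, attached for 2 h at 37°C in a humidified incubator, with or without increasing concentrations of test compound. Wells were coated with vitronectin (αvβ3, αvβ5), fibrinogen (αIIbβ3) or fibronectin (α5β1). Non-attached cells were washed off. Attached cells were quantified by colorimetric hexosaminidase activity against a per-line standard curve; mean of triplicates.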

[2] = target: purified murine αvβ3 integrin (Mus musculus, UniProt O54890+P43406); test: 3H-MK-0429 binding assay with purified receptor
Sequence of purified murine αvβ3 integrin (P43406 31-885): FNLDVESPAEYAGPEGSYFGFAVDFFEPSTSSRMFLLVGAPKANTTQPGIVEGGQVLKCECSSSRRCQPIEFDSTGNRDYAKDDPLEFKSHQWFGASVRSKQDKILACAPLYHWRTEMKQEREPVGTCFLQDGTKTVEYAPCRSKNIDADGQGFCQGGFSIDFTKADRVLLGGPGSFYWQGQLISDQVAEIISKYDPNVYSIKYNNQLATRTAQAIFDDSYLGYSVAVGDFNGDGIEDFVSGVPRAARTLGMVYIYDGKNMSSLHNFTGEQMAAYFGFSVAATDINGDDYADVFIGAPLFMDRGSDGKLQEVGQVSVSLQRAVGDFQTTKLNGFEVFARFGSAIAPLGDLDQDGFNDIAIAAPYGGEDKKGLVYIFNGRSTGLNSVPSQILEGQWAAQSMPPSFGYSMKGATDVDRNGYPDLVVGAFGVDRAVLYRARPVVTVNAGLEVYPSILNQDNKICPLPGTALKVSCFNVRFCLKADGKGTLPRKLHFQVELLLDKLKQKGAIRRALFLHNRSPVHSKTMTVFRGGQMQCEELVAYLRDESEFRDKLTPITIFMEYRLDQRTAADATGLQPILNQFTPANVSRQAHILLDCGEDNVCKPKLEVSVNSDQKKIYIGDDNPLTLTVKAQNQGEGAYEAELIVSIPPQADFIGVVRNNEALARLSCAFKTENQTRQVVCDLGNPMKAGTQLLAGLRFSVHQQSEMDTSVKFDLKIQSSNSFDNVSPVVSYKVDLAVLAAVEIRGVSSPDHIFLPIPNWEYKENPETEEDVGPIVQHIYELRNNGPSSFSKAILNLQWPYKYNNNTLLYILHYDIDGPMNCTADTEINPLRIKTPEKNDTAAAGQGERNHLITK
Sequence of purified murine αvβ3 integrin (P43406 887-1044): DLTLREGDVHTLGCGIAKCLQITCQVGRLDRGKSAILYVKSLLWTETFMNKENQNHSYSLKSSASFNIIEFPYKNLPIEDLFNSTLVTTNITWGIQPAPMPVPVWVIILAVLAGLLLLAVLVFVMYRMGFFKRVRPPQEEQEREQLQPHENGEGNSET
Sequence of purified murine αvβ3 integrin (O54890 26-787): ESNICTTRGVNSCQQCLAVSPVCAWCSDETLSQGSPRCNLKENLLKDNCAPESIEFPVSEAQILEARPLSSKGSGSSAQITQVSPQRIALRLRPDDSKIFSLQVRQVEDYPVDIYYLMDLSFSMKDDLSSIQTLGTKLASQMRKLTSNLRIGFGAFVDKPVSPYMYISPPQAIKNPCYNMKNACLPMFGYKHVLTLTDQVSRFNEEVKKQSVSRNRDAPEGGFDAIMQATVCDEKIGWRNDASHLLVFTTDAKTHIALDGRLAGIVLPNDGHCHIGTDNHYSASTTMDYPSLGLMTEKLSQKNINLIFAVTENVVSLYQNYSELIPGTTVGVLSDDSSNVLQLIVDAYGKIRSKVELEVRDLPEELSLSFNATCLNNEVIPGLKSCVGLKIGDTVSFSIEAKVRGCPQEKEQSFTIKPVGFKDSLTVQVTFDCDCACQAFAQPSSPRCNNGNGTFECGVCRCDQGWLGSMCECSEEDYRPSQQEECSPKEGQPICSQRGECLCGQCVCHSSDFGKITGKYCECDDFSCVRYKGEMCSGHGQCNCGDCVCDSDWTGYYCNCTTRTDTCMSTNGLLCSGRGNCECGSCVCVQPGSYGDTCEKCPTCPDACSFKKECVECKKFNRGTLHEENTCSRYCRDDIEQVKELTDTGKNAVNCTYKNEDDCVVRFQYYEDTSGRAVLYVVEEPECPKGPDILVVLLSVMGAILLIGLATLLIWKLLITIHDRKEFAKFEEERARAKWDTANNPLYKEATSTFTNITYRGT

murine B16F10 melanoma = test: lung metastasis in the murine B16F10 melanoma prevention model; format: in vivo, B6D2F1 hybrid female mice; conditions: for total tumor colony number on lung surface: Veh 90±5, mean ± SEM
Procedure, shortened: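 6-week-old B6D2F1 females got 1.5×10⁵ B16F10 cells (cultured in DMEM/10% FBS) by i.v. tail vein. Necropsy ~2 weeks. Surface colonies counted across five lung regions; formalin-fixed frontal H&E sections for tumor area. Mean ± SEM; ANOVA/Tukey or t-test; Fisher's PLSD for area.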

[3] = test system: osteoclastic bone resorption; conditions: read-out: IC50, inhibition of osteoclastic bone resorption; in vitro; cited from earlier work
[4] = target: T1, purified rat αvβ3 integrin (Rattus norvegicus, UniProt F1LZX9+Q8R2H2); test: 3H-MK-0429 binding assay with purified receptor
T1 sequence (F1LZX9 31-1043): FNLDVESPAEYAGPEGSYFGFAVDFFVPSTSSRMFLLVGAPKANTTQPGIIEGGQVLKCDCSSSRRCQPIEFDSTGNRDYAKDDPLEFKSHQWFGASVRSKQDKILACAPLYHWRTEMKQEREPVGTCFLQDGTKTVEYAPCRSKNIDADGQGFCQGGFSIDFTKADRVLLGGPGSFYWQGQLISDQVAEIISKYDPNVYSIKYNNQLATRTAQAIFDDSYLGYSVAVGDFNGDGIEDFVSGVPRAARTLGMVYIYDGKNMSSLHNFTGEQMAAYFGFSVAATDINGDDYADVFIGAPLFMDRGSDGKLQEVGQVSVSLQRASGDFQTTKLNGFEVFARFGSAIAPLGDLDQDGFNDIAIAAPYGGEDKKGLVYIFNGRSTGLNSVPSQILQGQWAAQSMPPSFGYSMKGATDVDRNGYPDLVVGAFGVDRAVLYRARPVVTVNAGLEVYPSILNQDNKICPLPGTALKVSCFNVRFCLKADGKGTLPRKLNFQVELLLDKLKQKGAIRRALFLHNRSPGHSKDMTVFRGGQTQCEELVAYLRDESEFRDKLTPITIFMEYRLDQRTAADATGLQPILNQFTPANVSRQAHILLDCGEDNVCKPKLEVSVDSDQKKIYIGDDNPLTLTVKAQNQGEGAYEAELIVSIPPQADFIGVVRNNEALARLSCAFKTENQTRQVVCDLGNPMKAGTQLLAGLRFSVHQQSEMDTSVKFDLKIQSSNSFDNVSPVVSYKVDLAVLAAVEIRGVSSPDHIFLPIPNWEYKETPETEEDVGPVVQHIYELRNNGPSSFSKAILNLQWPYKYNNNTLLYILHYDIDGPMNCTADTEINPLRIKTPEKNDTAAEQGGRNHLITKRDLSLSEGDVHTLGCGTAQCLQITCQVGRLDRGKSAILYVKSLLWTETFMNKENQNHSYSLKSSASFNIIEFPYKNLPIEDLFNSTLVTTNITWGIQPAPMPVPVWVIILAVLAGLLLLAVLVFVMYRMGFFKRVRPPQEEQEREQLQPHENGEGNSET
T1 sequence (Q8R2H2 26-787): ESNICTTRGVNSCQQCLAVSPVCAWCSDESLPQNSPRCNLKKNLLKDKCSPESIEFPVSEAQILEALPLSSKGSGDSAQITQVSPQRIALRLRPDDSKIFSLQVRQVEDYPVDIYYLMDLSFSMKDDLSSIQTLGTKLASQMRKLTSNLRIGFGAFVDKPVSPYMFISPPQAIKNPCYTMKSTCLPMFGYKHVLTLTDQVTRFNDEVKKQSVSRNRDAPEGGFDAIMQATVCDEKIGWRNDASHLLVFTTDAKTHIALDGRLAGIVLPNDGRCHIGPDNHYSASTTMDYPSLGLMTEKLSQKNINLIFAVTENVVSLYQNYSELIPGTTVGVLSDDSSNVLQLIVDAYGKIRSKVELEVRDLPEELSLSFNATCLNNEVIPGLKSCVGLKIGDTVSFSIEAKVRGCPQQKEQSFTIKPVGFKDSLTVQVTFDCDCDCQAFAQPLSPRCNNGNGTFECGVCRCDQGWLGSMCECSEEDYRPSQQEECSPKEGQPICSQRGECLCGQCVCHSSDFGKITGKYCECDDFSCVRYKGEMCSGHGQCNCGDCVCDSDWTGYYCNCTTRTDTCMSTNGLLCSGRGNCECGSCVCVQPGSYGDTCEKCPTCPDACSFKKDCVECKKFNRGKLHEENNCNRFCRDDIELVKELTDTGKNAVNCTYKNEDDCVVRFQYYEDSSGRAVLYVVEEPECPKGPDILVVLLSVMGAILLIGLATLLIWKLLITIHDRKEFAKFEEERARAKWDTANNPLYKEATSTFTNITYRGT

[5] = target: purified human αvβ3 integrin (Homo sapiens, UniProt P05106+P06756); test: 3H-MK-0429 binding assay with purified receptor
Sequence of purified human αvβ3 integrin (P05106 27-788): as the sequence (P05106 27-788) above
Sequence of purified human αvβ3 integrin (P06756 31-889): as the sequence (P06756 31-889) above
Sequence of purified human αvβ3 integrin (P06756 891-1048): as the sequence (P06756 891-1048) above

[6] = body weight of mice injected with B16F10 melanoma; format: in vivo, B6D2F1 hybrid female mice; conditions: 100 and 300 mg/kg, p.o., b.i.d., over the study duration
[7] = ovariectomized monkeys; cited from earlier work
[8] = cited from earlier work
human integrin αIIbβ3 = test: cell adhesion assay, HeK293 overexpressing αIIbβ3 to fibrinogen; format: cell-based; conditions: relative to αvβ3-mediated adhesion
Procedure, shortened: as §1

[9] = cited from earlier work; remark: listed apart in the source
human integrin αvβ5 = test: cell adhesion assay, HeK293 overexpressing αvβ5 to vitronectin; format: cell-based; conditions: relative to αvβ3-mediated adhesion
Procedure, shortened: as §1

[10] = ovariectomized rats; cited from earlier work
human integrin α5β1 = test: cell adhesion assay, HeK293 overexpressing α5β1 to fibronectin; format: cell-based; conditions: relative to αvβ3-mediated adhesion
Procedure, shortened: as §1

metastatic melanoma [11] = conditions: intravenously twice weekly; stage IV or unresectable stage III; cited from earlier work
[12] = approximately; cited from earlier work
metastatic melanoma [13] = conditions: 8 mg/kg once weekly, i.v.; stage IV metastatic melanoma; cited from earlier work
[14] = 300 mg/kg, p.o., b.i.d., day 11

COc1ccc([C@H](CC(=O)O)N2CCN(CCCc3ccc4c(n3)NCCC4)C2=O)cn1 [MK-0429, 3(S)-(6-methoxypyridin-3-yl)-3-[2-oxo-3-[3-(5,6,7,8-tetrahydro-[1,8]-naphthyridin-2-yl)propyl]imidazolidin-1-yl] propionic acid]
reduction of visible metastatic colonies counted on the ex vivo lung surface ([1]; 300 mg/kg twice daily for two weeks, p<0.05 vs. Veh): 32%
decrease of metastasis in the lungs, ex vivo bioluminescence, vs vehicle ([1]; 300 mg/kg, p.o., b.i.d.): ~ 40%
ex vivo lung tumor burden (bioluminescence) ([1]; 300 mg/kg, p.o., b.i.d., Veh 118.1±27.1, not statistically significant): 69.9±5.9 ×10^5 photons/sec
reduction of melanoma burden in the ventral lung (bioluminescence) vs vehicle ([1]; 300 mg/kg, p.o., b.i.d., day 8): 38%
reduction of tumor metastases in the dorsal lung (bioluminescence) vs vehicle ([1]; 300 mg/kg, p.o., b.i.d., day 8): 15%
reduction of melanoma burden in the ventral lung (bioluminescence) vs vehicle [1, 14]: 37%
reduction of tumor metastases in the dorsal lung (bioluminescence) vs vehicle [1, 14]: 54%
reduction of tumor metastases in the dorsal lung (bioluminescence) vs vehicle ([1]; 300 mg/kg, p.o., b.i.d., day 15, p=0.0561 vs. Veh): 38%
IC50 (human integrin αvβ3): 0.58 ± 0.3 nM
Kd [2]: 0.56 ± 0.07 nM
reduction of tumor colony number vs vehicle (murine B16F10 melanoma; 100 mg/kg, p.o., b.i.d.): 64%
total tumor colony number on lung surface (murine B16F10 melanoma; 100 mg/kg, p.o., b.i.d.): 33±6
total tumor area in lung sections (H&E) (murine B16F10 melanoma; 300 mg/kg, b.i.d., Veh 11.1±0.4, n=5/group): 5.0±0.7 mm^2
reduction of tumor colony number vs vehicle (murine B16F10 melanoma; 300 mg/kg, p.o., b.i.d.): 57%
total tumor colony number on lung surface (murine B16F10 melanoma; 300 mg/kg, p.o., b.i.d.): 39±9
reduction of melanoma colonies in all lung regions (murine B16F10 melanoma; 100 and 300 mg/kg, p.o., b.i.d., five lung regions): 53–68%
IC50 [3]: 12.2 ± 4.5 nM
Kd [4]: 1.23 ± 0.11 nM
Kd [5]: 0.33 ± 0.04 nM
effect on body weight [6]: no significant weight loss
bone mass [7]: increases bone mass
bone turnover [7]: significantly reduces bone turnover
bone mineral density at the spine and hip compared to placebo ([8]; 100 or 400 mg once daily, or 200 mg twice daily for 12 months): significant increase
tolerability ([8]; postmenopausal women with osteoporosis): well tolerated and without serious adverse events
fold less active in blocking adhesion mediated by αIIbβ3 to fibrinogen (human integrin αIIbβ3): > 1,000 fold
bone resorption marker urinary N-telopeptide ([9]; 200 and 1,600 mg orally, twice daily for four weeks): significantly decreased
tolerability ([9]; up to 1,600 mg twice daily for four weeks): well tolerated at this high dose; also recorded: well tolerated and without serious adverse events
fold less potent in blocking adhesion of HeK293-αvβ5 to vitronectin (human integrin αvβ5): ~ 100 fold
bone mass [10]: increases bone mass
bone turnover [10]: significantly reduces bone turnover
fold less active in blocking adhesion mediated by α5β1 to fibronectin (human integrin α5β1): > 1,000 fold

Cilengitide [reference compound]
clinical efficacy as single-agent therapy for advanced melanoma (metastatic melanoma [11]): minimal clinical efficacy
half-life [12]: 2 to 4 h

O=P1(N(CCCl)CCCl)NCCCO1 (stereo not drawn) [Cyclophosphamide, cyclophosphamide, reference compound]
reduction of tumor colony number vs vehicle (murine B16F10 melanoma; 300 mg/kg, i.p., q.d.): 99%

B1: etaracizumab: monoclonal antibody against αvβ3 (antibody, chains of the INN, looked up, V domains shown)
VH: QVQLVESGGGVVQPGRSLRLSCAASGFTFSSYDMSWVRQAPGKGLEWVAKVSSGGGSTYYLDTVQGRFTISRDNSKNTLYLQMNSLRAEDTAVYYCARHLHGSFASWGQGTTVTVSS
VL: EIVLTQSPATLSLSPGERATLSCQASQSISNFLHWYQQRPGQAPRLLIRYRSQSISGIPARFSGSGSGTDFTLTISSLEPEDFAVYYCQQSGSWPLTFGGGTKVEIK
median survival rate, alone vs in combination with dacarbazine (metastatic melanoma [13]): not different
half-life [12]: a few days
